Source: ChEMBL document CHEMBL1143260, “Substrate specificity and screening of the integral membrane protease Pla” (Bioorg Med Chem Lett, 2008)
Active and inactive are the calls of the source. The rule behind the calls is not given here. Residues, ends and D or L forms follow the SMILES beside them. *: point of attachment. X1 = CN(C)c1ccc(/N=N/c2ccc(C(=O)*)cc2)cc1; EDANS = O=S(=O)(O)c1cccc2c(NCCN*)cccc12

Tests used:
[1] = target: Tissue-type plasminogen activator (Homo sapiens) (UniProt P00750); assay: Inhibition of recombinant plasminogen activator assessed as conversion of plasminogen to plasmin in fibrinolytic assay
Sequence of Tissue-type plasminogen activator (Homo sapiens) (P00750 36-562 limits assumed): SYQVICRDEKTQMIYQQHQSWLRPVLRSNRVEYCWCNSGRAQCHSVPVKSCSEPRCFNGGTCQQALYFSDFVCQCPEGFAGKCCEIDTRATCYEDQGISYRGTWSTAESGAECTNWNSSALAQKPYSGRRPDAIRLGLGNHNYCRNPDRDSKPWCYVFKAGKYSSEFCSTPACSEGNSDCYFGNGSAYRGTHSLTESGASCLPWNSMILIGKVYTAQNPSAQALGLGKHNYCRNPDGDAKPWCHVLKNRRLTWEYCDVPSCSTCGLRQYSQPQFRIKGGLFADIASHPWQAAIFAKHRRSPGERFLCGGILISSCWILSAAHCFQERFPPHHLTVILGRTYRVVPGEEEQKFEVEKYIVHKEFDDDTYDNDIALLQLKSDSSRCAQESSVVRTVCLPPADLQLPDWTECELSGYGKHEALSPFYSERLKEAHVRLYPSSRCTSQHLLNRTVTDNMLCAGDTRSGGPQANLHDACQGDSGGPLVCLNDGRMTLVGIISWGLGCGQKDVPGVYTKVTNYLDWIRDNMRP
In short: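 Fibrin plate functional assay: purified Pla was pre-incubated with the peptide, dissolved in DMSO or water and tested in 2-fold dilutions. Samples were spotted onto an opalescent fibrin film containing plasminogen. No-peptide spots served as controls.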

[2] = target: Tissue-type plasminogen activator (Homo sapiens) (UniProt P00750); assay: Hydrolysis activity of plasminogen activator by LC-MS analysis
In short: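 Peptides were incubated with Pla, and the reaction mixtures were analysed by LC-MS. Cleavage was assigned from product retention time and mass, for example a DABCYL-Arg-OH fragment.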

[3] = target: T1, Plasminogen activator (Yersinia pestis) (UniProt P17811); assay: Inhibition of plasminogen activator in Yersinia pestis by fluorometric assay
T1 sequence (whole entry): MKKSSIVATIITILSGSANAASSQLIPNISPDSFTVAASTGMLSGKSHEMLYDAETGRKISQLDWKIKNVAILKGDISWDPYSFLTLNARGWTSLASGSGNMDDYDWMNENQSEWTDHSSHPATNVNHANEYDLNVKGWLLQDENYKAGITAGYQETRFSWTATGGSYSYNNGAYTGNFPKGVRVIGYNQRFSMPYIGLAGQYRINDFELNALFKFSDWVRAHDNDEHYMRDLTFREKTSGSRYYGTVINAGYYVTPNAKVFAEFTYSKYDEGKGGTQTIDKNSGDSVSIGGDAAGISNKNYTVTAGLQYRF

[4] = target: Urokinase-type plasminogen activator (Homo sapiens) (UniProt P00749); assay: Inhibition of urokinase-type plasminogen activator
[5] = target: T1, Plasminogen activator (Yersinia pestis); assay: Inhibition of plasminogen activator in Yersinia pestis assessed as conversion of plasminogen to plasmin in fibrinolytic assay
In short: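 Fibrin plate assay. Purified recombinant Pla was pre-incubated with the peptide in 2-fold dilutions (dissolved in DMSO or water), then spotted onto an opalescent fibrin film. Pla converts plasminogen to plasmin, and fibrinolysis appears as a clear spot. Inhibition was judged against spots with no peptide added.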

[6] = target: Tissue-type plasminogen activator (Homo sapiens) (UniProt P00750); assay: Inhibition of purified recombinant plasminogen activator by fluorometric assay

SMILES	Activity [1]	Activity [2]	Activity [3]	Activity [4]	Activity [5]	Activity [6]
CC[C@H](C)[C@H](NC(=O)[C@H](CCCNC(=N)N)NC(=O)[C@H](CCCNC(=N)N)NC(=O)c1ccc(/N=N/c2ccc(N(C)C)cc2)cc1)C(=O)NCCNc1cccc2c(S(=O)(=O)O)cccc12	Active	Active				
CC[C@H](C)[C@H](NC(=O)[C@H](CCCNC(=N)N)NC(=O)[C@H](CCCNC(=N)N)NC(=O)c1ccc(/N=N/c2ccc(N(C)C)cc2)cc1)C(=O)O	inactive	Active				
CN(C)c1ccc(/N=N/c2ccc(C(=O)N[C@@H](CCCNC(=N)N)C(=O)N[C@@H](CCCNC(=N)N)C(=O)O)cc2)cc1	inactive	inactive				
CC[C@H](C)[C@H](NC(=O)[C@H](CCCNC(=N)N)NC(=O)[C@H](CCCNC(=N)N)NC(=O)c1ccc(/N=N/c2ccc(N(C)C)cc2)cc1)C(=O)N[C@@H](CC(=O)O)C(=O)NCCNc1cccc2c(S(=O)(=O)O)cccc12 (X1-RRID-{EDANS})	Active	Active				
CC[C@H](C)[C@H](NC(=O)[C@H](CCCNC(=N)N)NC(=O)[C@H](CCCNC(=N)N)NC(=O)c1ccc(/N=N/c2ccc(N(C)C)cc2)cc1)C(=O)N[C@@H](CC(N)=O)C(=O)O (X1-RRIN-OH)	inactive	Active				
CC[C@H](C)[C@H](NC(=O)[C@H](CCCNC(=N)N)NC(=O)[C@H](CCCNC(=N)N)NC(=O)c1ccc(/N=N/c2ccc(N(C)C)cc2)cc1)C(=O)N[C@@H](CC(N)=O)C(=O)N[C@@H](CCCNC(=N)N)C(=O)O (X1-RRINR-OH)	inactive	Active				
CC[C@H](C)[C@H](NC(=O)[C@H](CCCNC(=N)N)NC(=O)[C@H](CCCNC(=N)N)NC(=O)c1ccc(/N=N/c2ccc(N(C)C)cc2)cc1)C(=O)N[C@@H](CC(N)=O)C(=O)N[C@@H](CCCNC(=N)N)C(=O)N[C@@H](CCC(=O)NCCNc1cccc2c(S(=O)(=O)O)cccc12)C(N)=O (X1-RRINRE(EDANS)-NH2)	Active	Active	Active	inactive	Active	Active
CC[C@H](C)[C@H](NC(=O)[C@H](CCCNC(=N)N)NC(=O)[C@H](CCCNC(=N)N)NC(=O)c1ccc(/N=N/c2ccc(N(C)C)cc2)cc1)C(=O)N[C@@H](CC(N)=O)C(=O)N[C@@H](CCCNC(=N)N)C(=O)N[C@@H](CCC(=O)O)C(=O)NCCNc1cccc2c(S(=O)(=O)O)cccc12 (X1-RRINRE-{EDANS})	Active	Active				
